Experimental data as given in PMC12219203 (Nature Communications, 2025).

Key:
RAW-Dual cells = assay: TNF-α secretion by RAW-Dual WT cells, with or without TLR inhibitors; format: cell-based, mouse; conditions: inhibitor 10 μM, 1 h pre-incubation, then GM 2 mM, 24 h; ELISA
Method in brief: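 RAW-Dual cells were seeded at 100,000 cells/well and pre-incubated 1 h with 10 μM TLR2 (CU_CPT22), TLR4 (TAK-242) or TLR7/9 (AT791) inhibitor. They were then stimulated with 2 mM test compound for 24 h. Supernatants were cleared at 16,000 × g and TNF-α was measured by sandwich ELISA.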

RAW264.7 cells = assay: Cytokine expression in RAW264.7 macrophages; format: cell-based, mouse; conditions: GM 1-4 mM, M 4 mM, 24 h
Method in brief: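 RAW264.7 cells were kept in high-glucose IMDM with HEPES, 5% heat-inactivated FBS and penicillin/streptomycin at 37 °C, 5% CO2. They were exposed to test compounds for 24 h (n = 4). Total RNA was extracted with a column kit, and TNF-α and IL-6 transcripts were quantified by RT-qPCR using the 2-ΔΔCt method, normalised to β-act.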

[1] = system: WT bone-marrow-derived macrophages (BMDMs); assay: Cytokine gene expression in WT BMDMs; format: cell-based, mouse; conditions: GM 2-8 mM, M 8 mM
Method in brief: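 Marrow was flushed from the femur and tibia of female SPF C57BL/6J mice and red cells were lysed (NH4Cl/KHCO3). Cells at 200,000 cells/mL were differentiated for 6 days in IMDM with 20 ng/mL GM-CSF or 10% L929 supernatant, then switched to serum-free IMDM. Test compounds were added for 24 h (n = 3). Cytokine transcripts were measured by RT-qPCR (2-ΔΔCt, normalised to β-act).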

NOD2 = assay: HEK-Blue NOD2 SEAP reporter assay; format: cell-based, human; conditions: MDP, M-AE 200 nM; GM, M 20 μM; 18 h
Method in brief: (§1)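 HEK-Blue hNod1 or hNod2 cells were seeded at 50,000 cells/well in DMEM/10% FBS without selection antibiotics and stimulated at once for 18 h (n = 3). Supernatant was mixed 1:4 with Quanti-Blue and incubated 6 h at 37 °C, and absorbance was read at 620 nm. Values were blanked against water-treated wells, and the respective parental Null cell readouts were subtracted.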

NOD1 = NOD1 (Homo sapiens, UniProt Q9Y239); assay: HEK-Blue NOD1 SEAP reporter assay; format: cell-based; conditions: GM, M 20 μM; 18 h
Method in brief: as §1

Incubation with 10% FBS = format: in vitro ADME, bovine; conditions: 37 C, 16 h, LC-MS
Tlr4-/- BMDMs = assay: Cytokine secretion by Tlr4-/- BMDMs; format: cell-based, mouse; conditions: ELISA, 24 h; GM 4 mM, MDP 0.4 mM, LPS 100 ng/mL, CpG 100 nM
Method in brief: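 Murine BMDMs were differentiated 6 days in complete medium with 20 ng/mL GM-CSF or 10% L929 supernatant, then switched to serum-free IMDM and stimulated 24 h. Mouse TNF-α and IL-6 in culture supernatants were quantified by sandwich ELISA. Samples were prediluted in 1% BSA in PBS, pH 7.4, where needed.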

Sequence of NOD1 (Q9Y239 whole entry): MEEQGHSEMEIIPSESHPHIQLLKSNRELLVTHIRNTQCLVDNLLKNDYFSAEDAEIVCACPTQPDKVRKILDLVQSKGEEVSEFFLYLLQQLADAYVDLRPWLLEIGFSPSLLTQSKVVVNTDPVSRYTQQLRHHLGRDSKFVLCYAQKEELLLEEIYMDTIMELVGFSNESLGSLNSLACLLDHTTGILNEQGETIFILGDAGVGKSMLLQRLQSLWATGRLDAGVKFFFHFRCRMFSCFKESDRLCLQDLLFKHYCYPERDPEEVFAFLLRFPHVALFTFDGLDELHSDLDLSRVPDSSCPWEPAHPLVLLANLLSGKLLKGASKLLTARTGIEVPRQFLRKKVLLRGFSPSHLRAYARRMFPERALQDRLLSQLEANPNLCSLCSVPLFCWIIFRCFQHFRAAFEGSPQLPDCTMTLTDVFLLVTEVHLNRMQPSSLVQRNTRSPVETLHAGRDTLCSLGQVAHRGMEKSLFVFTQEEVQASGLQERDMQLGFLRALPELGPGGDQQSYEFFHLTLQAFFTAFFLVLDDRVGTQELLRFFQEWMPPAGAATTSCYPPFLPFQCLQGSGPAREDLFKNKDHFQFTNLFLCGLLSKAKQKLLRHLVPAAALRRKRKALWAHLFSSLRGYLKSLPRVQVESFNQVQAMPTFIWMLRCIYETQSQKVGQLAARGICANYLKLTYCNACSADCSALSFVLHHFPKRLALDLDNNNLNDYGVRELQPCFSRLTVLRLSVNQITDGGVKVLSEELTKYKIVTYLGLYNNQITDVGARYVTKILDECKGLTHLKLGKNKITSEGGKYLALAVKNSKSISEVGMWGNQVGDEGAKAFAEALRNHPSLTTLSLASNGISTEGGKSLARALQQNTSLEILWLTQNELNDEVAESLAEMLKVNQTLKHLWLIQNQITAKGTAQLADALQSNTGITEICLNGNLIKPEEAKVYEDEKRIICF

## CCOC(=O)C1=CCCC[C@H]1S(=O)(=O)Nc1ccc(F)cc1Cl [TAK-242]
RAW-Dual cells
  Effect of TLR inhibitor on GM-triggered TNF-α production: suppressed GM-triggered TNF-α production

## CC(=O)N[C@H]1C(O)O[C@H](CO)[C@@H](O)[C@@H]1O[C@H](C)C(=O)O (some centres unmarked) [M, N-acetylmuramic acid, reference compound]
RAW264.7 cells
  Immuno-stimulatory activity (TNF-α, IL-6) in RAW264.7 (in words): less potent
[1]
  Immuno-stimulatory activity (TNF-α, IL-6) in BMDMs (in words): less potent
NOD2
  NOD2 activation in HEK-Blue reporter cells (in words): unable to activate NOD1/2
NOD1
  NOD1 activation in HEK-Blue reporter cells (in words): unable to activate NOD1/2

## M-AEKAA
Incubation with 10% FBS
  Degradation on incubation with 10% FBS: reliably yields the expected degradation products: M and AEKAA

## CC(=O)N[C@H]1C(O)O[C@H](CO)[C@@H](O)[C@@H]1O[C@H](C)C(=O)N[C@@H](C)C(=O)N[C@H](CCC(=O)O)C(=O)O (some centres unmarked) [M-AE]
NOD2
  NOD2 activation in HEK-Blue reporter cells (in words): potent NOD2 activation similar to the model ligand MDP

## CC(=O)N[C@H]1C(O)O[C@H](CO)[C@@H](O)[C@@H]1O[C@H](C)C(=O)N[C@@H](C)C(=O)N[C@H](CCC(=O)O)C(N)=O (stereo partly drawn) [MDP, N-acetylmuramyl-L-Ala-D-isoGln, reference compound]
Tlr4-/- BMDMs
  TNF-α and IL-6 production in Tlr4-/- BMDMs (in words): still trigger comparable proinflammatory cytokine production
